The subject of data set [1] is L1210. Briefly: Cytotoxicity against mouse L1210 cells at 63 ug/disk by Valeriote soft agar disk diffusion method. It counts as functional. The essentials: (§1)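 Corbett–Valeriote soft agar disk diffusion assay. Sample is loaded onto a disk at the stated µg/disk and placed on soft agar cultures of the cells. The read-out is the size of the zone of inhibition around the disk. Zones for the solid tumour line (Colon38) are compared with those for leukaemia cells (L1210) or normal CFU-GM cells to judge differential cytotoxicity.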

The test system of data set [2] is MC-38. Briefly: Cytotoxicity against […] cells at 63 ug/disk by Valeriote soft agar disk diffusion method. It counts as functional. The essentials: as §1
(In general: In agar diffusion tests the substance spreads into inoculated agar from a disc or well.)

Data set [3] in a line: Cytotoxicity against human CFU-GM cells at 63 ug/disk by Valeriote soft agar disk diffusion method. It counts as cell-based. The method, boiled down:
as §1

Data set [4] relates to L1210. Briefly: Cytotoxicity against mouse L1210 cells at 113 ug/disk by Valeriote soft agar disk diffusion method. It counts as functional. The method, boiled down: as §1
Data set [5] relates to MC-38. Briefly: Cytotoxicity against […] cells at 113 ug/disk by Valeriote soft agar disk diffusion method. It is filed as functional. The essentials: as §1
Data set [6] in a line: Cytotoxicity against human CFU-GM cells at 113 ug/disk by Valeriote soft agar disk diffusion method. It is filed as cell-based. The essentials:
as §1

Data set [7] in a line: Cytotoxicity against human NCI60 cells. It is filed as functional. The following applies: for TGI: read-out: pTGI (converted).
The nature of data set [8]: Cytotoxicity against human H116 cells at 1.5 ug/mL by Valeriote soft agar disk diffusion method. It counts as functional. The method, boiled down:
(§2)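 Corbett–Valeriote soft agar disk diffusion assay, with doses given per disk. Zones of inhibition around sample disks were compared between solid tumor cells (Colon38, ColonH116, LungH125) and either leukemia cells (L1210 or CEM) or normal CFU-GM cells. Zone sizes were used to score differential (solid tumor-selective) cytotoxicity.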

The nature of data set [9]: Cytotoxicity against human H125 cells at 1.5 ug/mL by Valeriote soft agar disk diffusion method. It is filed as functional. The essentials:
as §2

Data set [10] has as its system L1210. Nature of the data set: Cytotoxicity against mouse L1210 cells at 1.5 ug/mL by Valeriote soft agar disk diffusion method. It counts as functional. The method, boiled down:
as §2

Data set [11] concerns CCRF-CEM. Briefly: Cytotoxicity against human CEM cells at 1.5 ug/mL by Valeriote soft agar disk diffusion method. It counts as functional. The essentials:
as §2

Data set [12] relates to MC-38. Briefly: Cytotoxicity against […] cells at 1.5 ug/mL by Valeriote soft agar disk diffusion method. It is filed as functional. The method, boiled down:
as §2

For data set [13], the system named is CCRF-CEM. Nature of the data set: Cytotoxicity against human CEM cells at 1.5 ug/mL by Valeriote soft agar disk diffusion method.
Data set [14] in a line: Cytotoxicity against human H116 cells at 1.5 ug/mL by Valeriote soft agar disk diffusion method.
Data set [15] is described as follows: Cytotoxicity against human H125 cells at 1.5 ug/mL by Valeriote soft agar disk diffusion method.
Data set [16] concerns L1210. Briefly: Cytotoxicity against mouse L1210 cells at 1.5 ug/mL by Valeriote soft agar disk diffusion method.
For data set [17], the system named is MC-38. Briefly: Cytotoxicity against […] cells at 1.5 ug/mL by Valeriote soft agar disk diffusion method.
In data set [18] the test system is MC-38. Nature of the data set: Cytotoxicity against […] cells at 1.8 ug/mL by Valeriote soft agar disk diffusion method. It is filed as functional. The method, boiled down: as §2

Data on 5 compounds can be found in ChEMBL document CHEMBL1148211, “Cytotoxic lissoclimide-type diterpenes from the molluscs Pleurobranchusalbiguttatus and Pleurobranchus forskalii” (J Nat Prod, 2004).

A word on the GI50: it is the concentration at which growth is held to half of that of the control. For orientation: LC50 means the concentration lethal to half of the exposed cells or organisms. Lower therefore signals greater toxicity.

With `C=C1[C@@H](O)C[C@H]2C(C)(C)[C@@H](O)[C@H](Cl)C[C@]2(C)[C@H]1C[C@H](O)[C@H]1CC(=O)NC1=O`, the Activity worked out at 500 Zone units in the data set with L1210 [1], 400 Zone units with MC-38 [2] and 100 Zone units in data set [3].

In the case of `C=C1CC(=O)[C@H]2C(C)(C)[C@@H](Cl)[C@H](Cl)C[C@]2(C)[C@H]1C[C@H](O)[C@H]1CC(=O)NC1=O`, the Activity was found to be 250 Zone units in the data set with L1210 [4], 650 Zone units in the data set with MC-38 [5] and 350 Zone units in [6].

Compound `C=C1[C@@H](O)C[C@H]2C(C)(C)C[C@H](Cl)C[C@]2(C)[C@H]1C[C@H](O)[C@H]1CC(=O)NC1=O` [CHLOROLISSOCLIMIDE] had a GI50 in data set [7] of 5.75 nM. Moreover, in data set [7], the LC50 is 16600 nM. In addition, in data set [7], the TGI was 129 nM. The Activity (in [8]; in [9]; with L1210 [10]; with CCRF-CEM [11]; in the data set with MC-38 [12]; in the data set with CCRF-CEM [13]) was 550 Zone units in each case. Besides, the Activity (in [14]; in data set [15]; in the data set on L1210 [16]; in the data set on MC-38 [17]) was 550 Zone units each time.

Take `C=C1[C@@H](O)C[C@H]2C(C)(C)[C@@H](Cl)[C@H](Cl)C[C@]2(C)[C@H]1C[C@H](O)[C@H]1CC(=O)NC1=O` [DICHLOROLISSOCLIMIDE]: the GI50 in data set [7] was 5.5 nM. The LC50 in data set [7] is 20000 nM. In addition, the TGI in data set [7] was 123 nM. For the same compound, the Activity (in data set [8]; in data set [9]; in the data set on L1210 [10]; in the data set on CCRF-CEM [11]; in the data set on MC-38 [12]; with MC-38 [18]) was 550 Zone units each time. Besides, the Activity (in the data set on CCRF-CEM [13]; in [14]; in data set [15]; in the data set on L1210 [16]) was 550 Zone units in each case.

Regarding `CC1=CC(=O)[C@H]2C(C)(C)[C@@H](Cl)[C@H](Cl)C[C@]2(C)[C@H]1C[C@H](O)[C@H]1CC(=O)NC1=O` [HATERUMAIMIDE D], in data set [7], it took 977 nM to inhibit growth by half (GI50), the LC50 is 44700 nM and the TGI is 12300 nM.
